Laboratory results as given in ChEMBL document CHEMBL3272327, “Hypocholesterolemic activity of 1,3-bis(substituted phenoxy)-2-propanones” (J Med Chem, 1976).

Tests used:
[1] = test system: Rattus norvegicus; assay: Effect on kidney weight in rat at 1 mg/kg/day administered for 16 days measured 24 hrs after last drug dosage relative to total body weight (reference value: 0.92 +/- 0.04%); format: ADME, organism-based; settings: in vivo
[2] = test system: Rattus norvegicus; assay: Effect on spleen weight in rat at 50 mg/kg/day administered for 16 days measured 24 hrs after last drug dosage relative to total body weight (reference value: 0.55 +/- 0.12%); format: ADME, organism-based; settings: in vivo
[3] = test system: Rattus norvegicus; assay: Effect on heart weight in rat at 1 mg/kg/day administered for 16 days measured 24 hrs after last drug dosage relative to total body weight (reference value: 0.37 +/- 0.04%); format: ADME, organism-based; settings: in vivo
[4] = test system: Rattus norvegicus; assay: Hypocholesterolemic activity in rat assessed as [14C]cholesterol recover at 10 mg/kg/day administered for 1 week measured after 22 hrs on day 7 by scintillation counting analysis (reference value: 99.11%); format: functional
Procedure, shortened: (§1)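 Male rats were dosed orally for 1 week (10 mg/kg/day) or with 1% CMC. On day 7 they received 5 μCi [4-14C]cholesterol orally and were killed after 22 hr. Organs were homogenized (10% in water); 0.1-cc aliquots of homogenate, urine, blood or feces were digested with Protosol. Samples were counted in toluene/Triton X-100 (2:1) scintillant with 0.4% PPO and 0.01% POPOP. Results are % of dose per tissue, N = 6.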

[5] = test system: Rattus norvegicus; assay: Hypocholesterolemic activity in Sprague-Dawley rat assessed as serum cholesterol level at 50 mg/kg/day, po administered via intubation measured on day 16 by Liebermann-Burchard reaction (reference value: 100 +/- 8%); format: functional
[6] = test system: Rattus norvegicus; assay: Hypocholesterolemic activity in rat assessed as [14C]cholesterol level in spleen at 10 mg/kg/day administered for 1 week measured after 22 hrs on day 7 by scintillation counting analysis (reference value: 1.41 +/- 1.01%); format: functional; procedure, shortened: as §1
[7] = test system: Rattus norvegicus; assay: Hypocholesterolemic activity in rat assessed as [14C]palmitic acid level in kidney at 10 mg/kg/day administered for 1 week measured after 22 hrs on day 7 by scintillation counting analysis (reference value: 0.68 +/- 0.16%); format: functional
Procedure, shortened: (§2)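 Male Sprague-Dawley rats on lab chow dosed orally once daily for 1 week at 10 mg/kg/day, suspended in 1% CMC, or given vehicle alone. On day 7, 5 μCi [1-14C]palmitic acid given orally. Killed after 22 hr; organs made into 10% water homogenates. Aliquots of 0.1 cc of homogenate, urine, blood or feces were digested and scintillation counted. Output is % of dose per tissue, N = 6.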

[8] = test system: Rattus norvegicus; assay: Hypocholesterolemic activity in rat assessed as [14C]cholesterol level in urine at 10 mg/kg/day administered for 1 week measured after 22 hrs on day 7 by scintillation counting analysis (reference value: 0.14 +/- 0.06%); format: functional; procedure, shortened: as §1
[9] = test system: Rattus norvegicus; assay: Effect on food intake in rat at 5 mg/kg/day measured during first week (reference value: 19.1 +/- 1.7 gms); format: ADME, organism-based; settings: in vivo
Procedure, shortened: (§3)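 Male rats dosed orally at 1, 5, 10 or 50 mg/kg/day in 1% CMC. Average food intake in grams per rat per week measured over a 2-week period, first and second weeks reported separately. N = 8, Student's t test against the 1% CMC control.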

[10] = test system: Rattus norvegicus; assay: Hypocholesterolemic activity in [14C]palmitic acid-treated rat assessed as decrease in 14C fatty acid incorporation into phospholipid fraction in liver at 10 mg/kg/day administered for 1 week by scintillation counting analysis; format: functional; parameters: scale not given: the % may be the effect or the level left
[11] = test system: Rattus norvegicus; assay: Effect on kidney weight in rat at 5 mg/kg/day administered for 16 days measured 24 hrs after last drug dosage relative to total body weight (reference value: 0.92 +/- 0.04%); format: ADME, organism-based; settings: in vivo
[12] = test system: Rattus norvegicus; assay: Hypocholesterolemic activity in rat assessed as [14C]cholesterol level in vas deferens at 10 mg/kg/day administered for 1 week measured after 22 hrs on day 7 by scintillation counting analysis (reference value: 0.03 +/- 0.02%); format: functional; procedure, shortened: as §1
[13] = test system: Rattus norvegicus; assay: Effect on vas deferens and epididymis weight in rat at 10 mg/kg/day administered for 16 days measured 24 hrs after last drug dosage relative to total body weight (reference value: 0.22 to 0.24%); format: ADME, organism-based; settings: in vivo
[14] = test system: Rattus norvegicus; assay: Hypocholesterolemic activity in rat assessed as [14C]palmitic acid level in stomach at 10 mg/kg/day administered for 1 week measured after 22 hrs on day 7 by scintillation counting analysis (reference value: 0.65 +/- 0.46%); format: functional; procedure, shortened: as §2
[15] = test system: Rattus norvegicus; assay: Hypocholesterolemic activity in rat assessed as [14C]cholesterol level in large intestine at 10 mg/kg/day administered for 1 week measured after 22 hrs on day 7 by scintillation counting analysis (reference value: 19.12 +/- 5.62%); format: functional; procedure, shortened: as §1
[16] = test system: Rattus norvegicus; assay: Hypocholesterolemic activity in rat assessed as [14C]palmitic acid recovery at 10 mg/kg/day administered for 1 week measured after 22 hrs on day 7 by scintillation counting analysis (reference value: 98%); format: functional; procedure, shortened: as §2
[17] = test system: Rattus norvegicus; assay: Effect on glycogen content in rat liver at 10 mg/kg/day administered for 16 days (reference value: 100 +/- 24%); format: ADME, organism-based; settings: in vivo, 384 h
[18] = test system: Rattus norvegicus; assay: Effect on brain weight in rat at 50 mg/kg/day administered for 16 days measured 24 hrs after last drug dosage relative to total body weight (reference value: 0.67 +/- 0.05%); format: ADME, organism-based; settings: in vivo
[19] = test system: Rattus norvegicus; assay: Effect on testes weight in rat at 50 mg/kg/day administered for 16 days measured 24 hrs after last drug dosage relative to total body weight (reference value: 1.08 +/- 0.08%); format: ADME, organism-based, Testis; settings: in vivo
[20] = test system: Rattus norvegicus; assay: Hypocholesterolemic activity in rat assessed as [14C]palmitic acid level in blood at 10 mg/kg/day administered for 1 week measured after 22 hrs on day 7 by scintillation counting analysis (reference value: 0.11 +/- 0.06%); format: functional
[21] = test system: Rattus norvegicus; assay: Hypocholesterolemic activity in rat assessed as [14C]palmitic acid level in large intestine at 10 mg/kg/day administered for 1 week measured after 22 hrs on day 7 by scintillation counting analysis (reference value: 3.46 +/- 1.25%); format: functional; procedure, shortened: as §2
[22] = test system: Rattus norvegicus; assay: Hypocholesterolemic activity in Sprague-Dawley rat assessed as serum cholesterol level at 1 mg/kg/day, po administered via intubation measured on day 10 by Liebermann-Burchard reaction (reference value: 100 +/- 7%); format: functional
[23] = test system: Rattus norvegicus; assay: Effect on testes weight in rat at 5 mg/kg/day administered for 16 days measured 24 hrs after last drug dosage relative to total body weight (reference value: 1.08 +/- 0.08%); format: ADME, organism-based, Testis; settings: in vivo
[24] = Toxicity in ip dosed CF1 mouse assessed as animal death; format: organism-based; settings: in vivo
Procedure, shortened: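 Male CF1 mice given active propanones ip over 10 mg to 6 g/kg where solubility allowed; deaths recorded to estimate LD50.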

[25] = test system: Rattus norvegicus; assay: Effect on kidney weight in rat at 50 mg/kg/day administered for 16 days measured 24 hrs after last drug dosage relative to total body weight (reference value: 0.92 +/- 0.04%); format: ADME, organism-based; settings: in vivo
[26] = test system: Rattus norvegicus; assay: Hypocholesterolemic activity in rat assessed as [14C]cholesterol level in testes at 10 mg/kg/day administered for 1 week measured after 22 hrs on day 7 by scintillation counting analysis (reference value: 0.24 +/- 0.17%); format: functional, Testis; procedure, shortened: as §1
[27] = test system: Rattus norvegicus; assay: Effect on food intake in rat at 1 mg/kg/day measured during first week (reference value: 19.1 +/- 1.7 gms); format: ADME, organism-based; settings: in vivo; procedure, shortened: as §3
[28] = test system: Rattus norvegicus; assay: Effect on liver weight in rat at 5 mg/kg/day administered for 16 days measured 24 hrs after last drug dosage relative to total body weight (reference value: 4.22 +/- 0.29%); format: ADME, organism-based; settings: in vivo

SMILES: Cc1ccc(OCC(=O)COc2ccc(C)cc2)cc1
- Activity [1]: 0.79%
- Activity [2]: 0.4%
- Activity [3]: 0.38%
- Activity [4]: 99.94%
- Activity [5]: 44%
- Activity [6]: 1.86%
- Activity [7]: 0.94%
- Activity [8]: 0.94%
- Activity [9]: 18.8 g
- Activity [10]: 16%
- Activity [11]: 0.88%
- Activity [12]: 0.07%
- Activity [13]: 0.24%
- Activity [14]: 0.48%
- Activity [15]: 12.84%
- Activity [16]: 96.75%
- Activity [17]: 118%
- Activity [18]: 0.83%
- Activity [19]: 1.19%
- Activity [20]: 0.03%
- Activity [21]: 9.91%
- Activity [22]: 71%
- Activity [23]: 1.03%
- LD50 [24]: 1500 mg/kg
- Activity [25]: 0.88%
- Activity [26]: 0.33%
- Activity [27]: 19.2 g
- Activity [28]: 4.31%
